# Compounds with a hit are over-represented: about 1.8% of the library has one in this group of screens.
# ARNT-TACC3 inh: ARNT/TACC3 interaction disruption; Q9Y6A5; AlphaScreen His-ARNT PAS-B/GST-TACC3 binding, luminescence; TACC3 fragment carries E629A point mutation; inhibition, % at 9.99 µM; 390,000 tested, 0.66% active; AID 623870;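 active = mean inhibition of replicates at least 50% and at least half of replicates each reaching 50%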;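 note: 0% = complete ARNT plus TACC3 wells and 100% = ARNT alone without TACC3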
# DDE Tn7 FP inh: disrupts Tn7 cyclic peptide binding to fibrin D-Dimer-E complex; P02675; FP displacement of FITC-Tn7 peptide from fibrin DD(E); 0% = median of compound wells per plate; inhibition, % at 8.3 µM; 370,000 tested, 0.13% active; AID 720508;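 active = inhibition above the mean of compounds falling within the control limits plus 3 SD of them, cut at about 14% in these data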;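 note: 0% = plate median of compound wells and 100% = 10 µM Aha-Tn7 peptide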
# Target sequence (P02675 whole entry, looked up): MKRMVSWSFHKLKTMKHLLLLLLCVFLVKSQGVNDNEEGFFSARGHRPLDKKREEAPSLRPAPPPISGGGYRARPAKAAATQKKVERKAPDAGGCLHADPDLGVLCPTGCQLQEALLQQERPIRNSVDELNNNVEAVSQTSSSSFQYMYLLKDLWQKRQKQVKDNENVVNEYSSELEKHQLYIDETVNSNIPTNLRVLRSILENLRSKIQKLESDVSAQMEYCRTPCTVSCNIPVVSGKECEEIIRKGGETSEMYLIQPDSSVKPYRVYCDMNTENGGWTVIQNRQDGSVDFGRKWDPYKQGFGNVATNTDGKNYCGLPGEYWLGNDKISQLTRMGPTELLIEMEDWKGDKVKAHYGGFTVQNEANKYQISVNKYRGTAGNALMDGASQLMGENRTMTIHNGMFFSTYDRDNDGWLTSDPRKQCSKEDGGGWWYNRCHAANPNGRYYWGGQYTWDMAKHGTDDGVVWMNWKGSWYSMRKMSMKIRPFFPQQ
#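 system = human fibrin DD(E) protein | quantity = DD(E) 2 µM final | medium = Tris/NaCl/CaCl2 buffer, pH 7.8 | also added = labelled Tn7 tracer, 0.1 µM | compound dosing = single point at 8.3 µM | timing = compound with protein 10 min, then 3 h after probe, room temperature | signal = FP measurement | benchmarks = Aha-Tn7 high control | repeats = one replicate per compound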
# CAL PDZ FP-1: CAL PDZ (human) peptide binding inhibition. Q9HD26. inhibition, % at 24.9 µM. 300,000 tested, 0.92% active. purified CAL PDZ, TMR-peptide fluorescence polarization, 1 h;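 active = mean inhibition of at least 30% with at least half of replicates also reaching 30%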;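 note: 0% = DMSO neutral control and 100% = excess unlabeled competitor peptide PRC23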
# CAL PDZ FP-2: inhibitors of human CAL PDZ peptide binding; Q9HD26; 330,000 tested, 0.02% active; purified CAL PDZ, TMR-peptide fluorescence polarization, 1 h; AID 504414; inhibition, % at 20 µM;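 active = highest replicate inhibition of at least 40%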;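 note: plate controls were DMSO neutral control wells for no effect and unlabeled competitor peptide control wells for full effect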
#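 Assay system – tagged CAL PDZ protein CerCALP, purified · Timing – 1 h at RT · Compound – single point, 20 µM · Measured by – fluorescence polarization from S- and P-plane intensities, G-factor corrected · Evaluation – inhibition from polarization loss · Probe or stimulus – TMR reporter peptide T*-PRC34 · Buffer or medium – pH 7.4 phosphate-saline buffer, reducing agent, detergent, IgG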
# GRK2 inh: human GRK2 inhibition via aptamer displacement; P25098; bead flow cytometry, FAM-aptamer displacement from GRK2; inhibition of aptamer binding, % at 10 µM; 330,000 tested, 0.59% active;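 active = inhibition of aptamer binding above 40%, roughly 3 SD of noise, on plates passing a quality check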;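 note: median bead fluorescence of bound FAM aptamer so fluorescent compounds give negative values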
# DDE Tn6 FP inh: inhibitors of Tn6 peptide binding to human fibrin DD(E) | P02675 | Fibrin DD(E) TRITC-Tn6 fluorescence polarization displacement | inhibition, % at 8.3 µM | 370,000 tested, 0.21% active | AID 720509;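 active = inhibition above a per-campaign cutoff: mean of compounds within control limits plus 3 SD, cut at about 15% in these data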;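 note: 0% = median of all compound wells on the plate and 100% = blocking peptide control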
# DDE Tn7 confirm: DD(E)-Tn7 binding inhibition, FP confirmation; FP displacement of TRITC-Tn7 peptide from DD(E); 0% set at plate's compound-well median; 460 tested, 5% active; shares compounds with DDE Tn7 FP inh; inhibition, % at 8.3 µM;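 active = inhibition above the campaign cutoff, the mean of compounds within control limits plus 3 SD, cut at about 14% in these data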;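 note: 100% = median FP of high control wells holding Aha-Tn7 inhibitor peptide; displacers lower polarization since freed probe rises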
# DDE Tn7 FP ctr: counter-screen hit for Tn7 peptide-fibrin DD(E) binding disruption. shares compounds with DDE Tn7 FP inh. TRITC-Tn7 probe displacement, fluorescence polarization. inhibition, % at 8.3 µM. 460 tested, 3% active;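 active = inhibition above the cutoff, the mean of compounds lying between the control bounds plus 3 SD of those compounds, cut at about 17% in these data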;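 note: 0% = median of compound sample wells and 100% = excess unlabeled Aha-Tn7 peptide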
# * marks the source's active call; other numbers are inactive results; . = not tested or not shown.
SMILES,ARNT-TACC3 inh,DDE Tn7 FP inh,CAL PDZ FP-1,CAL PDZ FP-2,GRK2 inh,DDE Tn6 FP inh,DDE Tn7 confirm,DDE Tn7 FP ctr
CCCC(=O)Nc1ccc2c(c1)OC[C@@H](C)N(C(=O)c1cnccn1)C[C@H](C)[C@@H](OC)CN(C)C2=O,-9,.,.,.,.,.,.,.
Cc1noc(C)c1NC(=O)N(C)C[C@@H]1OCCCC[C@@H](C)Oc2ccc(NS(=O)(=O)c3c(C)noc3C)cc2C(=O)N([C@@H](C)CO)C[C@H]1C,3,.,.,.,.,.,.,.
CCOc1ccc(NS(=O)(=O)c2ccc(NC(=O)c3ccccn3)cc2)cc1,21,3,.,-1,0,-3,.,.
Cc1ccc2nc(-c3ccccc3)c(Cc3ccccc3C(F)(F)F)n2c1,.,16*,.,.,.,6,1,-2
Cc1cc(=O)n(Cc2ccco2)c(=S)[nH]1,.,16*,.,.,.,5,-2,-8
O=C(N/N=C/c1sc(=O)[nH]c1-[n+]1ccccc1)c1ccccc1[O-],5,-3,-3,-1,0,-3,.,.
COCCn1c2nc(=O)n(-c3ccccc3)c(=O)c-2nc2ccccc21,.,51*,.,.,.,2,26*,-1
COc1ccccc1C(=O)N/N=C(\C)CC(=O)Nc1ccccn1,13,-5,.,-1,2,-1,.,.
COc1ccc(/C=C/c2cc(C(=O)O)c3ccccc3n2)cc1,-8,38*,-2,-1,1,9,2,2
COc1ccc(OC(=O)c2c(C)nn(-c3ccccc3)c2C)cc1,-2,2,-3,0,4,-5,.,.
O=C(CSc1ncnc2ccccc12)NCCCO,17,-5,3,-1,2,11,.,.
CC1CCCCN1C(=O)COC(=O)Cc1c[nH]c2ccccc12 (stereo not drawn),-2,15*,0,0,5,4,2,0
C[C@@H]1CN([C@@H](C)CO)C(=O)c2cccc(NC(=O)c3ccc(-c4nccs4)cc3)c2O[C@H]1CN(C)C(=O)Nc1ccc2c(c1)OCO2,-11,.,.,.,.,.,.,.
CCOc1ccc(CCN2C(=S)N([C@@H](Cc3ccc(O)cc3)CN3CCC[C@@H]3CN3C(=S)NC[C@@H]3CC(C)C)C[C@@H]2CC(C)C)cc1,.,14*,.,.,.,-1,10,3
CO[C@H]1CN(C)C(=O)c2cccc(C#N)c2OC[C@H]2O[C@@H](CC[C@H]2OC)CCN(C)C(=O)[C@H]1C,6,.,.,.,.,.,.,.
CN1CCN(C(=O)C[C@@H]2CC[C@@H]3[C@H](COC[C@@H](O)CN3CC3CC3)O2)CC1,-4,.,.,.,.,.,.,.
NC(=O)[C@H]1CC2(CC(c3cccc(NC(=O)CC(c4ccccc4)c4ccccc4)c3)=NO2)CN1C(=O)CC(c1ccccc1)c1ccccc1 (stereo partly drawn),0,-6,-7,-5,2,-4,.,.
Cn1c(/C=C/c2ccc(Cl)cc2)c([N+](=O)[O-])c(=O)n(C)c1=O,-6,-8,-12,1,2,2,.,.
CCOc1cc(C2NN=C(c3ccc(C)cc3)S2)ccc1O (stereo not drawn),4,1,3,-1,1,-9,.,.
Cc1cc(C)c(C(=O)N2CCCC(CNS(=O)(=O)N(C)C)C2)o1 (stereo not drawn),0,3,-3,-1,0,-1,.,.
Cc1onc(C(=O)Nc2sc3c(c2C(N)=O)CCCC3)c1[N+](=O)[O-],2,16*,0,-3,0,1,3,0
CCOC(=O)Cn1c(-c2ccccc2)cc(SC)c(C#N)c1=O,-2,14*,.,0,3,-3,3,-3
CC(C)C(=O)N[C@@H]1c2ccccc2CC[C@@H]1OCc1ccccc1,-12,14*,7,0,8,5,0,-4
O=C(NCCC(=O)N1CCN(c2ccccn2)CC1)c1ccc([N+](=O)[O-])cc1,-1,15*,.,-3,3,1,-4,-17
COC(=O)C1CSC(C(=O)OC)N1C(=O)Nc1ccc(Cl)c(Cl)c1 (stereo not drawn),0,15*,-2,-3,1,4,1,-2
SMILES,ARNT-TACC3 inh,DDE Tn7 FP inh,CAL PDZ FP-1,CAL PDZ FP-2,GRK2 inh,DDE Tn6 FP inh,DDE Tn7 confirm,DDE Tn7 FP ctr
Cc1ccc[n+](-c2nc([O-])sc2C=O)c1,-9,25*,0,1,0,-3,5,-3
N#CC1=C(N)Oc2n[nH]c(-c3ccc(F)cc3)c2C1c1cccc(OC(=O)N2CCOCC2)c1 (stereo not drawn),20,15*,-2,-2,3,7,5,-3
COC(=O)c1ccccc1NC(=S)N1CCC(N2CCCCC2)CC1,13,-2,.,-1,0,0,.,.
COc1ccc([C@H]2CC(=O)C=C(c3ccc(Cl)c(F)c3)C2)cc1,0,14*,0,1,4,-7,7,5
CC1(C)CC(=O)C2=C(C1)N(Cc1ccco1)C(=O)C2(NC(=O)C1CCCCC1)C(F)(F)F (stereo not drawn),13,14*,-2,-1,17,-2,2,5
O=C(CNc1ccccc1)c1ccc([N+](=O)[O-])cc1,0,-8,-3,0,1,-7,.,.
C[C@@H]1CCCCO[C@@H](CN(C)C(=O)Nc2cccc3ccccc23)[C@H](C)CN([C@@H](C)CO)C(=O)c2cc(NC(=O)Cc3ccccc3)ccc2O1,-1,.,.,.,.,.,.,.
Cc1ccccc1C(=O)NCC(C)NC(=O)c1ccccc1C (stereo not drawn),2,14*,-4,-1,0,0,0,-2
COc1cccc(NC(=O)COC(=O)c2ccc(S(=O)(=O)NCc3ccco3)cc2)c1,-14,15*,-5,-1,6,4,0,-5
Cc1ccc2oc(=O)c3cnn(CC(=O)NCCN(C)C)c3c2c1,-3,-9,2,1,1,2,.,.
Cc1cc(N)n(-c2ccc(S(=O)(=O)N3CCOCC3)cc2[N+](=O)[O-])n1,0,2,1,0,0,-3,.,.
O=C(CCc1nnc(Cc2ccc(-c3ccccc3)cc2)o1)N1CCCC1,2,16*,.,-2,0,7,-6,-9
Cn1cccc1C(=O)OCC(=O)NCc1ccc2c(c1)OCO2,-5,21*,.,0,0,-3,4,3
COC(=O)c1sc2cc(C(F)(F)F)cnc2c1-c1cccnc1,-4,3,-3,-2,12,1,.,.
CN1C(=O)c2cc(NC(=O)Nc3cccc(Cl)c3)ccc2OC[C@@H]2O[C@H](CC(=O)NCCc3ccncc3)CC[C@@H]21,2,.,.,.,.,.,.,.

# Compound activity as filed in PubChem.
